Assay results reported in ChEMBL document CHEMBL1135970, “Identification of a pharmacophore for thrombopoietic activity of small, non-peptidyl molecules. 1. Discovery and optimization of salicylaldehyde thiosemicarbazone thrombopoietin mimics” (J Med Chem, 2002).

System: not listed separately
Assay: Compound was evaluated for the expression of luciferase activity in BAF3/TPO-Rluc cell line
Assay type: functional, cell-based
Conditions: Homo sapiens, BAF-3/TPO-Rluc
Summary of the method: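 BAF3/TPO-Rluc cells at (1 × 10⁵)/mL, starved of IL-3 overnight, in growth medium with 0.5% v/v FBS and 30 µM ZnCl₂. Incubated with compound (0.32% DMSO final) or rhuTPO for 3 h at 37 °C, 5% CO₂. Luciferase activity read on a luminometer; each point is the mean of triplicate assays.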

Compound	EC50
O=C(O)c1ccc(N/C(S)=N/N=C/c2cc(Cl)cc(Cl)c2O)cc1	0.35 µM
Cc1ccc(-n2[nH]c(C)c(/N=N/c3c(O)cc(S(=O)(=O)O)c4ccccc34)c2=O)cc1C	0.04 µM
Cc1cc(Cl)ccc1/N=C(\S)N/N=C/c1cc(Cl)cc(Cl)c1O	5.6 µM
O=S(=O)(O)c1ccc(N/C(S)=N/N=C/c2cc(Cl)cc(Cl)c2O)cc1	0.26 µM

Organism: Homo sapiens
Assay: Thrombopoietin efficacy in human bone marrow cultures was reported
Assay type: functional
Conditions: not given

Compound	TPO(max)
O=C(O)c1ccc(N/C(S)=N/N=C/c2cccc(-c3cccc(C(F)(F)F)c3)c2O)cc1	100%
O=C(O)c1ccc(N/C(S)=N/N=C/c2cc(Cl)cc(Cl)c2O)cc1	30%
Cc1ccc(-n2[nH]c(C)c(/N=N/c3c(O)cc(S(=O)(=O)O)c4ccccc34)c2=O)cc1C	100%
Cc1cc(Cl)ccc1/N=C(\S)N/N=C/c1cc(Cl)cc(Cl)c1O	30%
O=S(=O)(O)c1ccc(N/C(S)=N/N=C/c2cc(Cl)cc(Cl)c2O)cc1	29%
Cc1ccc(-c2cccc(/C=N/N=C(\S)Nc3cccc(C(=O)O)c3)c2O)cc1C	90%
